The species named for data set [1] is Danio rerio. Briefly: Modulation of neurological behavior in zebrafish assessed as effect on touch response by high-throughput screening. In kind it is functional, organism-based. An outline of the steps: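 Zebrafish embryos were raised in E3 medium buffered with 10 mM HEPES, in the dark at 28 °C. At 28 hpf, groups of 8–10 were placed in 96-well plates, then kept dark at 25 °C during chemical treatment. After the photomotor assay, each animal was touched with a fine plastic probe and observed under a dissecting microscope. Wells were scored normal, toxic, sedative (no touch response but healthy heartbeat and circulation) or other.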

The nature of data set [2]: Inhibition of MAO by plate-reader assay.
The nature of data set [3]: Ratio of pargyline IC50 to compound IC50 for MAO.
For data set [4], the species on record is Danio rerio. In words: Modulation of neurological behavior in zebrafish assessed as prolongation of high intensity light-induced motor response at 10 to 100 uM by photomotor response assay. In kind it is functional, organism-based. An outline of the steps: (§1)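 Zebrafish embryos were raised in E3 medium buffered with 10 mM HEPES, in the dark at 28 °C. At 28 hpf, 8–10 per well went into 96-well plates, held dark at 25 °C for chemical treatment. For each well, 1000 video frames were recorded at 33 fps, with light stimuli. A motion index was computed from frame-to-frame pixel-intensity differences. Q1 and Q3 of this index over seven time periods gave fourteen pseudo z-scores versus control wells.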

For data set [5], the species on record is Danio rerio. Briefly: Modulation of neurological behavior in zebrafish assessed as robist increase in high intensity light-induced motor response at 10 to 100 uM by photomotor response assay. Type of data set: functional, organism-based. An outline of the steps: (§2)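 Embryos raised in HEPES (10 mM)-buffered E3 in the dark at 28 °C, then distributed at 28 hpf in groups of 8–10 per well of 96-well plates in E3 and held in the dark at 25 °C for chemical exposure. Light pulses were delivered while 1000 video frames were recorded at 33 fps. Motion index quartiles (Q1, Q3) in seven time periods were converted to pseudo z-scores against control wells.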

The species entered for data set [6] is Danio rerio. Briefly: Modulation of neurological behavior in zebrafish assessed as robist increase in high intensity light-induced motor response at < 10 uM by photomotor response assay. In kind it is functional, organism-based. The gist of the method:
as §2

The species named for data set [7] is Danio rerio. Briefly: Psychostimulant activity in zebrafish assessed as increase in high intensity light-induced motor response at 10 to 100 uM by photomotor response assay. Type of data set: functional, organism-based. An outline of the steps:
as §1

The species named for data set [8] is Danio rerio. In words: Psychostimulant activity in zebrafish assessed as increase in high intensity light-induced motor response at < 10 uM by photomotor response assay. Type of data set: functional, organism-based. An outline of the steps:
as §1

Data set [9] is filed under the species Danio rerio. In words: Anxiolytic activity in zebrafish assessed as decrease in high intensity light-induced motor behavior at <10 uM by photomotor response assay. Type of data set: functional, organism-based. An outline of the steps:
as §2

Data set [10] deals with T1, Acetylcholinesterase (Homo sapiens, UniProt P22303). In words: Inhibition of AChE.
The nature of data set [11]: Inhibition of MAO at 10 uM by plate-reader assay.
Data set [12] has as its target T1, Acetylcholinesterase. In words: Inhibition of AChE at 10 uM.
The target of data set [13] is Acetylcholinesterase (Danio rerio, UniProt Q9DDE3). In words: Inhibition of AChE in zebrafish embryo.
For data set [14], the species on record is Danio rerio. Briefly: Anxiolytic activity in zebrafish assessed as decrease in high intensity light-induced motor behavior at 10 to 100 uM by photomotor response assay. In kind it is functional, organism-based. An outline of the steps:
as §2

Data set [15] is filed under the species Danio rerio. In words: Toxicity in zebrafish assessed as mortality at 100 uM. Particulars: in vivo. Type of data set: organism-based. The gist of the method: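 Embryos were treated in 96-well plates, 8–10 per well, then scored after the photomotor assay under a dissecting microscope. Scoring covered developmental retardation, morphological defects, heart morphology, rate and circulation, response to touch with a fine plastic probe, and overall appearance. Wells were classed as normal, toxic, sedative or other.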

The species entered for data set [16] is Danio rerio. In words: Modulation of neurological behavior in zebrafish assessed as prolongation of high intensity light-induced motor response at < 10 uM by photomotor response assay. In kind it is functional, organism-based. An outline of the steps: as §1

Active and inactive are the calls of the source. The calls are words filed in the database; no cut-off is given here.

T1 sequence (P22303 whole entry): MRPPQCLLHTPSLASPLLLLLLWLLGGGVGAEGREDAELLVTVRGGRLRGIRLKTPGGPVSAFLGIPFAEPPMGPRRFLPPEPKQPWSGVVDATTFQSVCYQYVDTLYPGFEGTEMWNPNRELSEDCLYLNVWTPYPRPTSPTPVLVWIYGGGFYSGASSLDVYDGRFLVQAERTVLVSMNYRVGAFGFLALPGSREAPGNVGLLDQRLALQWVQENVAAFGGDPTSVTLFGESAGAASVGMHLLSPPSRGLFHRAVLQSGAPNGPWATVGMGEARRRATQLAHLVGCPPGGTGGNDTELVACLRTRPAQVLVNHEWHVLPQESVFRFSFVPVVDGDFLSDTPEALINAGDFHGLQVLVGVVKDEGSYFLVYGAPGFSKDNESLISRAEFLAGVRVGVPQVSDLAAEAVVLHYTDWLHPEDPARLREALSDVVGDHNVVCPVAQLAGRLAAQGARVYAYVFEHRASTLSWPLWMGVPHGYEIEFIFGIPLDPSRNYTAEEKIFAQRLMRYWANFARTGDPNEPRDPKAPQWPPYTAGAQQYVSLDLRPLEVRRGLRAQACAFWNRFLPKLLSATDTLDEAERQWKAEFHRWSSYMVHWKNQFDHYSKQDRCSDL
Chain of Acetylcholinesterase (Danio rerio, UniProt Q9DDE3) (Q9DDE3 whole entry): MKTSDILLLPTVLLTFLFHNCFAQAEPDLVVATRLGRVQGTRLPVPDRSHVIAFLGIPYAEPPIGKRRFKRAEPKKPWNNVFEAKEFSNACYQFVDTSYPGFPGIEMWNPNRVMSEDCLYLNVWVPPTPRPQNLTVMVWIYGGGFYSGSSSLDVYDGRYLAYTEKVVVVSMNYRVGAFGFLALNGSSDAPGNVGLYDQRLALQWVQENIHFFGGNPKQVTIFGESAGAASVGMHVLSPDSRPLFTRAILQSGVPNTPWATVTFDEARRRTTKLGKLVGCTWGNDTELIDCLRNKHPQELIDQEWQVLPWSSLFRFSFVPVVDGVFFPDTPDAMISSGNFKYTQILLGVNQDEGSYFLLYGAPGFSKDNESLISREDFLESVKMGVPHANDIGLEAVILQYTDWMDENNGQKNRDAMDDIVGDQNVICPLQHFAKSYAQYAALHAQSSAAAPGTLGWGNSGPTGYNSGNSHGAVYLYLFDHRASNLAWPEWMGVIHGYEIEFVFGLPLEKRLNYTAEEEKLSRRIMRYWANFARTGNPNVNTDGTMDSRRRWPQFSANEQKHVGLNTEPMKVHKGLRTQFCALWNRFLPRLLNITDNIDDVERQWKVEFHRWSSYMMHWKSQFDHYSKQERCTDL

In the case of `O=C(Oc1ccc2c3c(c(=O)oc2c1)CCCC3)c1ccccc1`, the result in the data set listed under Danio rerio [1] was Active.
Same read-out and setting: to `CC(C)(C)NCC(O)c1cc(Cl)c(N)c(Cl)c1` (centres undefined) belongs “Active”.
Usually IC50 stands for the concentration that inhibits the measured activity by half. A high value points to lower potency. For the compound `CC(C)(C)OC(=O)NCCC(=O)Oc1cc2oc(=O)c3c(c2cc1Cl)CCC3`, the half-maximal inhibitory concentration (IC50) in data set [2] worked out at 1000 nM. The Ratio IC50 in data set [3] came out at 100.
Regarding `CN1[C@@H]2CC[C@H]1C[C@@H](OC(=O)C(CO)c1ccccc1)C2` (some centres undefined), the result in the data set filed under Danio rerio [4] was Active.
`O=[N+]([O-])c1ccc2nc(N3CCNCC3)ccc2c1`: the result in the data set listed under Danio rerio [5] and in the data set listed under Danio rerio [1] was Active. In addition, the result in the data set listed under Danio rerio [6] was inactive.
Consider `CNC[C@H](O)c1ccc(O)c(O)c1`, for which, in the data set filed under Danio rerio [1], the outcome was Active.
As to `CC(C)NCC(O)c1ccc(O)c(O)c1` (centres undefined), the outcome in the data set listed under Danio rerio [7] and in the data set listed under Danio rerio [1] was Active. In addition, the outcome in the data set filed under Danio rerio [8] and in the data set filed under Danio rerio [9] was inactive.
For the compound `O=C(CCCN1C(=O)c2ccccc2C1=O)N1CCCCCC1`, the outcome in the data set listed under Danio rerio [1] was Active. The same compound yielded an IC50 against Acetylcholinesterase [10] of 500 nM.
With `CC(C)(C)OC(=O)NCCC(=O)Oc1cc2oc(=O)c3c(c2cc1Cl)CCCC3`, half-maximal inhibition in [2] (IC50) required 10000 nM. The Ratio IC50 in data set [3] was determined as 100.
In the case of `C[n+]1ccccc1C=NO`, the result in the data set listed under Danio rerio [4] was Active.
What is called inhibition is the relative decrease from the control value, in per cent. As to `CC(=O)CC(c1ccccc1)c1c(O)c2ccccc2oc1=O` (centres undefined), the result in the data set listed under Danio rerio [1] was Active. In data set [11], the inhibition result was “inactive”.
For `CNC(=O)Oc1ccc2c(c1)[C@]1(C)CCN(C)[C@@H]1N2C`, in the data set filed under Danio rerio [1], the result was Active.
`O=C1c2ccccc2-c2nc3ncnn3c(-c3ccccc3Cl)c21`: in the data set filed under Danio rerio [1], the outcome was Active. Moreover, the inhibition result on Acetylcholinesterase [12] is “inactive”. Also, the IC50 on Acetylcholinesterase [13] was determined as 500 nM.
Turning to `O=C(CNC(=O)OCc1ccccc1)Oc1cc2oc(=O)c3c(c2cc1Cl)CCC3`, the inhibition in data set [11] was determined as 0%. In addition, the Ratio IC50 in data set [3] worked out at 100.
For the compound `CN1C(=O)CN=C(c2ccccc2)c2cc(Cl)ccc21`, in the data set listed under Danio rerio [14], the inhibition result is “Active”. In addition, the inhibition result in the data set listed under Danio rerio [9] was “inactive”. The result in the data set filed under Danio rerio [1] was Active.
Compound `CC(C)(C)OC(=O)NCC(=O)Oc1cc2oc(=O)c3c(c2cc1Cl)CCC3` had a 50% inhibitory concentration (IC50) in [2] of 500 nM. The Ratio IC50 in data set [3] came out at 100.
As for `C#CCN(C)Cc1ccccc1`, the outcome in the data set filed under Danio rerio [1] was Active.
Take `COC(=O)c1ccc(COc2cc(C)ccc2C(=O)Oc2ccc3c4c(c(=O)oc3c2)CCCC4)o1`: the Ratio IC50 in [3] came out at 100.
Consider `C[C@]12CC[C@H](O)C[C@H]1CC[C@@H]1[C@@H]2CC[C@]2(C)[C@@H](C3=CC(=O)OC3)CC[C@]12O` [DIGITOXIGENIN], for which, in the data set listed under Danio rerio [15], the Activity entry is recorded as “Toxic”. Also, the result in the data set filed under Danio rerio [1] was Active.
For `CN1CCc2cccc3c2[C@H]1Cc1ccc(O)c(O)c1-3`, the result in the data set filed under Danio rerio [4] and in the data set listed under Danio rerio [1] was Active. Moreover, in the data set filed under Danio rerio [16], the outcome was inactive.
As to `Cc1cc2c(OCC(CNC(C)(C)C)OC(=O)c3ccccc3)cccc2[nH]1` (centres undefined), in the data set listed under Danio rerio [4], the outcome was Active.
